Assay [1] has as its target T1, Polyunsaturated fatty acid lipoxygenase ALOX15 (Homo sapiens, UniProt P16050).
T1 sequence (P16050 whole entry): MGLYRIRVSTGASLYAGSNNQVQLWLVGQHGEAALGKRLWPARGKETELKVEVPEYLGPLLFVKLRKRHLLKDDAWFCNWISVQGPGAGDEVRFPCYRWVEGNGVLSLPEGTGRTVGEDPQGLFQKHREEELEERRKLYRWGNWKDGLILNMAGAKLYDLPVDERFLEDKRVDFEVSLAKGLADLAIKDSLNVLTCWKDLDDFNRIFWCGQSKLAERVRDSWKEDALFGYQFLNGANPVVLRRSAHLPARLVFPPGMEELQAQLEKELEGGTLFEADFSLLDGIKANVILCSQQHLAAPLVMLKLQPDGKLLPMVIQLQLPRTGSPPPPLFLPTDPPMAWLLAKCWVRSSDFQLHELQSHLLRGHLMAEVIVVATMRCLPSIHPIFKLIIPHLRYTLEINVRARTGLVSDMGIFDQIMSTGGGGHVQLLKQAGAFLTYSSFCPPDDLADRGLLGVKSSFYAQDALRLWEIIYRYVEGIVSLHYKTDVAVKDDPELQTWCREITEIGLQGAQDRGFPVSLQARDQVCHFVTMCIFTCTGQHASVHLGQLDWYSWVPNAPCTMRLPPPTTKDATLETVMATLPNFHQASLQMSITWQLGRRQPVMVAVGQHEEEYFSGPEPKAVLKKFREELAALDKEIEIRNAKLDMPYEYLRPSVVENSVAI
As to the kind of experiment: Competitive inhibition of human 15-LOX-1 assessed as reduction in conversion of linoleic acid to 13(S)-HpODE incubated for 10 mins followed by linoleic acid addition by Lineweaver-Burk plot analysis.

Assay [2] deals with T2, Polyunsaturated fatty acid lipoxygenase ALOX15 (Mus musculus) (UniProt P39654).
T2 sequence (whole entry): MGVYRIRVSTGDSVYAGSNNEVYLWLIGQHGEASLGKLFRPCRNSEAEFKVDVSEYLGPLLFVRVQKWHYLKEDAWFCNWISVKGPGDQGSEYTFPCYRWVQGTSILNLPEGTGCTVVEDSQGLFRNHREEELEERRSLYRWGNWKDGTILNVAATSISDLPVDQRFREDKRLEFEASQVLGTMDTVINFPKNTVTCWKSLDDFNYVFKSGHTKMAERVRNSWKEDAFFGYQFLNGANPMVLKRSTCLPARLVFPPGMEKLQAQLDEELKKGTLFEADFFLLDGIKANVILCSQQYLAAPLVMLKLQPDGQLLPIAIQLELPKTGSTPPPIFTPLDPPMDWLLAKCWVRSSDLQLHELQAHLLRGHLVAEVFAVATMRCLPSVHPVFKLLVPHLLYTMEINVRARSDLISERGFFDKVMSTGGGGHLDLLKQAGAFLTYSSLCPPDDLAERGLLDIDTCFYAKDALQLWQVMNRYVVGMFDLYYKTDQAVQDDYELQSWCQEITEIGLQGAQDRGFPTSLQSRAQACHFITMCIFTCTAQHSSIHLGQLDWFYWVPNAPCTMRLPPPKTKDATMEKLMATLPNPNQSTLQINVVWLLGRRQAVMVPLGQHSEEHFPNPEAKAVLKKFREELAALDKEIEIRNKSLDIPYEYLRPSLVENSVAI
Description: Inhibition of 15-LOX-1 in C57bl/6 mouse precision-cut lung slices assessed as reduction in LPS-stimulated IL-12b mRNA expression level at 5 uM incubated for 20 hrs followed by LPS stimulation for 4 hrs in presence of linoleic acid by RT-qPCR analysis. In outline: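 Lung slices, 250 μm, were cut from agarose-filled lungs of male C57bl/6 mice aged 8-10 weeks and cultured at 37 °C in 5% CO2 in supplemented DMEM, 3 slices per well. Inhibitor was given for 20 h with 10 μM linoleic acid. For the last 4 h, 10 ng/ml LPS plus 10 ng/ml IFNγ were added. Read-out was RT-qPCR (10 ng cDNA, GAPDH assay included), in duplicate or triplicate wells, as fold change versus LPS/linoleic acid control, with 4-6 independent experiments.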

The structures appear in SMILES notation. Calls of active or inactive are those of the source. No cut-off for these calls is given here.

Turning to `CCCCNC(=O)c1cc(-c2ccccc2)sc1N`, the Ki in assay [1] is 3.3 µM. Moreover, the inhibition entry in assay [2] is “Active”.

By Ki is commonly meant the dissociation constant of the complex between target and ligand, obtained from inhibition or displacement.

For the origin of these results see ChEMBL document CHEMBL3871264, “Design of a novel thiophene inhibitor of 15-lipoxygenase-1 with both anti-inflammatory and neuroprotective properties” (Eur J Med Chem, 2016).
